ChEMBL document CHEMBL1126201, “Synthesis, characterization, and biological evaluation of a novel class of N-(arylethyl)-N-alkyl-2-(1-pyrrolidinyl)ethylamines: structural requirements and binding affinity at the sigma receptor” (J Med Chem, 1992)

Columns and labels:
[1] = molecular target: D(2) dopamine receptor (Rattus norvegicus, UniProt P61169); assay: Ability to displace [3H]sulpiride from dopamine receptor D2 in rat brain; format: tissue-based
Procedure, shortened: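 Rat (male Sprague-Dawley) brain P2 membranes, 500 µg protein, with 5 nM [3H]-(-)-sulpiride in 50 mM Tris-HCl pH 7.7 + 120 mM NaCl, 60 min at 25 °C; haloperidol 1 µM for nonspecific binding; filtration, two washes.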

[2] = molecular target: Kappa-type opioid receptor (Cavia porcellus, UniProt P41144); assay: Ability to displace [3H]bremazocine from opioid receptor kappa in guinea pig brain membranes; No inhibition; format: cell membranes
Kappa-type opioid receptor, sequence (P41144 whole entry): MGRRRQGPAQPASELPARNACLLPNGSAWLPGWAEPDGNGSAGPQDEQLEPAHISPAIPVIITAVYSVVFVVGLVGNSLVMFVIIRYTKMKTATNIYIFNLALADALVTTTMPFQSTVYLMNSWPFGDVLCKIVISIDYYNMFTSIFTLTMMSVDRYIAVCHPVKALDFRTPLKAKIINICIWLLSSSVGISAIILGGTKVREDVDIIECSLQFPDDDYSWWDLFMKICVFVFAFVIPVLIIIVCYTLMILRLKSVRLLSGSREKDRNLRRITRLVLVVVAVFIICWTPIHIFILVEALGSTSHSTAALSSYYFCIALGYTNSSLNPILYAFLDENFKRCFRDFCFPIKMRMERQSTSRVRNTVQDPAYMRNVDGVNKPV
Procedure, shortened: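 Kappa sites labeled with 2 nM [3H]bremazocine on guinea pig brain P2 membranes (500 µg protein) in 10 mM Tris-HCl pH 7.4, 0.5 mL, with 100 nM DAGO and 100 nM DSTLE to mask mu/delta; 90 min at 25 °C. Terminated by ice-cold buffer and glass-fiber filtration. Screened at 100, 1000 and 10,000 nM; duplicates.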

[3] = tested on: Glutamate [NMDA] receptor; assay: Ability to displace [3H]TCP from PCP receptor in guinea pig membranes; No inhibition; format: cell membranes, Cavia porcellus
Procedure, shortened: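 Guinea pig brain crude P2 membranes (500 µg protein) incubated with 5 nM [3H]TCP in 5 mM Tris-HCl pH 7.4, 0.5 mL, 60 min at 4 °C; stopped by ice-cold buffer and filtration through polyethylenimine-soaked (0.3%) glass-fiber filters, washed twice. Nonspecific binding with 10 µM cyclazocine. Screened at 100, 1000 and 10,000 nM; duplicates.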

[4] = molecular target: Glutamate [NMDA] receptor; assay: Ability to displace [3H]TCP from PCP receptor in guinea pig membranes; format: cell membranes, Cavia porcellus
Procedure, shortened: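 Guinea pig brain (minus cerebella) crude P2 membranes, 500 µg protein, incubated with 5 nM [3H]TCP in 5 mM Tris-HCl pH 7.4 for 60 min at 4 °C. Filtered on polyethylenimine-soaked glass-fiber filters; nonspecific binding defined with 10 µM cyclazocine. […] Duplicates, 2–3 experiments; IC50 converted to Ki by Cheng-Prusoff (Kd 25 nM).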

D(2) dopamine receptor, sequence (P61169 whole entry): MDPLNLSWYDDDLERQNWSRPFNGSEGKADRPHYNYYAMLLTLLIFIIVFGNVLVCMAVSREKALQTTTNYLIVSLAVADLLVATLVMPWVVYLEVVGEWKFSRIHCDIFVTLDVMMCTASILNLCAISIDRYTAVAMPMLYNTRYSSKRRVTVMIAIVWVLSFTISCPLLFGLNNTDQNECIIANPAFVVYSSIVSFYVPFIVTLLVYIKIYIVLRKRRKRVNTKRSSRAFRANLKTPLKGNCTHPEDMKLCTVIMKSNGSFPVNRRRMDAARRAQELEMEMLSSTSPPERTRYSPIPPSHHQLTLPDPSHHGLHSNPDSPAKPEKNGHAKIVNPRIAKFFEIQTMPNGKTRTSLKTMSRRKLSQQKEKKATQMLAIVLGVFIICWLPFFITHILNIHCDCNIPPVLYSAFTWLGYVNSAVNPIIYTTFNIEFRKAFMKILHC

| Structure (SMILES) | Ki [1] | Ki [2] | Ki [3] | Ki [4] |
| --- | --- | --- | --- | --- |
| CCN(CCc1ccc(Cl)c(Cl)c1)CCN1CCCC1 | 1.66 µM | Not Active | Not Active | – |
| CN(CCc1cccc(Cl)c1)CCN1CCCC1 | 6.5 µM | Not Active | Not Active | – |
| CN(CCc1ccc(Cl)c(Cl)c1)CCN1CCCCC1 | 1.21 µM | Not Active | Not Active | – |
| CN(CCN1CCCC1)Cc1ccc(Cl)c(Cl)c1 | 1.3 µM | Not Active | Not Active | – |
| CCN(CC)CCN(C)CCc1ccc(Cl)c(Cl)c1 | 3.01 µM | Not Active | Not Active | – |
| CN(CCc1ccc(Cl)c(Cl)c1)CCN1CCCC1 | 1.11 µM | Not Active | Not Active | – |
| C[C@@H](CN1CCCC1)N(C)CCc1ccc(Cl)c(Cl)c1 | 11.2 µM | Not Active | – | 3.04 µM |
| CN(CCc1ccc(Cl)c(Cl)c1)CCN1CCCCCC1 | 6.75 µM | Not Active | – | 6.94 µM |
